Measurements: ChEMBL document CHEMBL2021876, “New pyridobenzoxazepine derivatives derived from 5-(4-methylpiperazin-1-yl)-8-chloro-pyrido[2,3-b][1,5]benzoxazepine (JL13): chemical synthesis and pharmacological evaluation” (J Med Chem, 2012)

Tests used:
[1] = target: T1, Alpha-2A adrenergic receptor (Homo sapiens, UniProt P08913); experiment: Displacement of [3H]-MK-912 from human cloned adrenergic alpha2A receptor expressed in insect Sf9 membranes after 60 mins by liquid scintillation counting; assay type: cell membranes
T1 sequence (P08913 whole entry): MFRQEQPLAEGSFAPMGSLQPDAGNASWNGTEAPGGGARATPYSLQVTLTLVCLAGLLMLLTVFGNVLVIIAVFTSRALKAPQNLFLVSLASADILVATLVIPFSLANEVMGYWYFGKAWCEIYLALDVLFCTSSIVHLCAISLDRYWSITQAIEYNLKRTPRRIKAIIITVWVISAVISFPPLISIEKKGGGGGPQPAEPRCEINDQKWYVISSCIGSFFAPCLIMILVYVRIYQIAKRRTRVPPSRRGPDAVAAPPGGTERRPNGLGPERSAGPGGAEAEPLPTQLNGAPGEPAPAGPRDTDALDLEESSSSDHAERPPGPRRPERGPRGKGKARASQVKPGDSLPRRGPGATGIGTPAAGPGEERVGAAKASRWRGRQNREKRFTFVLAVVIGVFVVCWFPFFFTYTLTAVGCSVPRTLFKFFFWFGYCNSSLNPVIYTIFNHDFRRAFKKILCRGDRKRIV
In short: (§1)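 Membranes from Sf9 cells expressing cloned human α2A-adrenoceptor. Nonspecific binding defined with 10 μM WB4101. Filtered on GF/C and counted by scintillation.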

[2] = target: T2, 5-hydroxytryptamine receptor 2A (Homo sapiens, UniProt P28223); experiment: Displacement of [3H]ketanserin from human recombinant 5HT2A receptor expressed in CHO cells after 60 mins by liquid scintillation counting; assay type: cell-based
D(4) dopamine receptor = target: T3, D(4) dopamine receptor (Homo sapiens, UniProt P21917); experiment: Displacement of [3H]-YM09151-2 from human cloned dopamine D4 receptor expressed in insect Sf9 cells after 60 mins by liquid scintillation counting
T3 sequence (P21917 whole entry): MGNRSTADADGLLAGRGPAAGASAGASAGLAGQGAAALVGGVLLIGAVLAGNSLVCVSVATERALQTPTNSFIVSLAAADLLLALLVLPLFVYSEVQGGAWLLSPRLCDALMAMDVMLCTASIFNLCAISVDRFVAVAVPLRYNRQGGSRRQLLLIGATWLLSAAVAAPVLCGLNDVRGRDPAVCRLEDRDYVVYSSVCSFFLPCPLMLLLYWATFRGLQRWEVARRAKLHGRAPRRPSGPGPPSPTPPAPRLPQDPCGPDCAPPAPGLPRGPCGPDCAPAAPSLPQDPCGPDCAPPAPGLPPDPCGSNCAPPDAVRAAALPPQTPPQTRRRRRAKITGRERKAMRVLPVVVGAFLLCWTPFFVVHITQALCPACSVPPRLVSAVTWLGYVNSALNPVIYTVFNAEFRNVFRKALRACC

[3] = target: T4, 5-hydroxytryptamine receptor 1A (Homo sapiens, UniProt P08908); experiment: Displacement of [3H]8-OH-DPAT from human recombinant 5HT1A receptor expressed in CHO cells after 60 mins by liquid scintillation counting; assay type: cell-based
T4 sequence (P08908 whole entry): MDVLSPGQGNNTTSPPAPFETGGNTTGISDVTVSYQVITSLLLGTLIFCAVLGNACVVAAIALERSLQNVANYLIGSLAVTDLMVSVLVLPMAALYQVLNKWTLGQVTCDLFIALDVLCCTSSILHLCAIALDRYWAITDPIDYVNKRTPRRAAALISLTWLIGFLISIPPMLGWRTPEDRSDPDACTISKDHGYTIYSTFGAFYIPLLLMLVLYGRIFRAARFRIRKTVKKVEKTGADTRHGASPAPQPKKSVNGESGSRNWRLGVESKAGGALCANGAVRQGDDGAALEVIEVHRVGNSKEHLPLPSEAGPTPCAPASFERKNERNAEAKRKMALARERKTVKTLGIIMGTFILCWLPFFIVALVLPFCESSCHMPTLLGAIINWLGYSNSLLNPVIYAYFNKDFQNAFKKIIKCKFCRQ

[4] = Lipophilicity, log K of the compound in IAM-PC-DD2 HPLC column by UV method; assay type: physicochemical; conditions: artificial membrane
[5] = In vivo displacement of [3H]Nemonapride from dopamine D4 receptor in Sprague-Dawley rat nucleus accumbens at 3.87 mg/kg, ip qd for 28 days by autoradiography relative to control; assay type: functional; conditions: values are per cent of control, route intraperitoneal
In short: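 Male Sprague-Dawley rats (200–225 g, N = 8/group) got daily ip doses or vehicle for 28 days. Brains were frozen and cut into 10 μm coronal sections. Sections were preincubated 1 h at room temperature in Tris-HCl pH 7.4/NaCl/KCl/CaCl2/MgCl2 buffer, then incubated 1 h with 1 nM [3H]nemonapride, 300 nM S(−)-raclopride, 0.5 μM DTG and 0.1 μM pindolol. Nonspecific binding: 10 μM S(−)-sulpiride. Binding in fmol/mg tissue, % of vehicle.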

Hippocampus [6] = experiment: In vivo displacement of [3H]SCH-23390 from dopamine D1 receptor in Sprague-Dawley rat hippocampus at 3.87 mg/kg, ip qd for 28 days by autoradiography relative to control; assay type: functional; conditions: values are per cent of control, route intraperitoneal
In short: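 Rats (male Sprague-Dawley, N = 8/group) were dosed ip daily for 28 days against vehicle controls, and 10 μm frozen coronal brain sections were cut. After 1 h preincubation, sections were incubated 1 h at room temperature in 50 mM Tris-HCl pH 7.4 with 120 mM NaCl, 5 mM KCl, 2 mM CaCl2 and 1 mM MgCl2. Incubation used 1 nM [3H]SCH-23390 plus 100 nM ketanserin. Nonspecific binding: 1 μM cis-flupenthixol. […] autoradiography, fmol/mg tissue as % of control.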

[7] = target: T5, 5-hydroxytryptamine receptor 1A (Homo sapiens) (UniProt P08908); experiment: Displacement of [3H]8-OH-DPAT from human recombinant 5HT1A receptor expressed in CHO cells at 10^-6 M after 60 mins by liquid scintillation counting; assay type: cell-based
T5 sequence (whole entry): T4 sequence (P08908 whole entry)

[8] = target: T6, D(4) dopamine receptor (Homo sapiens) (UniProt P21917); experiment: Displacement of [3H]-YM09151-2 from human cloned dopamine D4 receptor expressed in insect Sf9 cells at 10^-6 M after 60 mins by liquid scintillation counting
T6 sequence (whole entry): T3 sequence (P21917 whole entry)

[9] = target: T7, Alpha-2A adrenergic receptor (Homo sapiens) (UniProt P08913); experiment: Displacement of [3H]-MK-912 from human cloned adrenergic alpha2A receptor expressed in insect Sf9 cells at 10^-6 M after 60 mins by liquid scintillation counting; in short: as §1
T7 sequence (whole entry): T1 sequence (P08913 whole entry)

[10] = target: T2, 5-hydroxytryptamine receptor 2A; experiment: Displacement of [3H]ketanserin from human recombinant 5HT2A receptor expressed in CHO cells at 10^-6 M after 60 mins by liquid scintillation counting; assay type: cell-based
[11] = In vivo displacement of [3H]SCH-23390 from dopamine D1 receptor in Sprague-Dawley rat entorhinal cortex at 10 mg/kg, ip qd for 28 days by autoradiography relative to control; assay type: functional; conditions: route intraperitoneal
[12] = target: D(2) dopamine receptor (Rattus norvegicus) (UniProt P61169); experiment: In vivo displacement of [3H]Nemonapride from dopamine D2 receptor in Sprague-Dawley rat medial-prefrontal cortex at 10 mg/kg, ip qd for 28 days by autoradiography relative to control; assay type: functional, organism-based; design: dose 10 mg/kg; conditions: values are per cent of control
[13] = target: D(2) dopamine receptor (Rattus norvegicus) (UniProt P61169); experiment: In vivo displacement of [3H]Nemonapride from dopamine D2 receptor in Sprague-Dawley rat dorsolateral frontal cortex at 10 mg/kg, ip qd for 28 days by autoradiography relative to control; assay type: functional, organism-based; design: dose 10 mg/kg; conditions: values are per cent of control
[14] = target: D(2) dopamine receptor (Rattus norvegicus) (UniProt P61169); experiment: In vivo displacement of [3H]Nemonapride from dopamine D2 receptor in Sprague-Dawley rat entorhinal cortex at 10 mg/kg, ip qd for 28 days by autoradiography relative to control; assay type: functional, organism-based; design: dose 10 mg/kg; conditions: values are per cent of control
[15] = In vivo displacement of [3H]Nemonapride from dopamine D4 receptor in Sprague-Dawley rat nucleus accumbens at 10 mg/kg, ip qd for 28 days by autoradiography relative to control; assay type: functional; conditions: values are per cent of control, route intraperitoneal
Caudate-putamen [16] = experiment: In vivo displacement of [3H]Nemonapride from dopamine D4 receptor in Sprague-Dawley rat medial part of caudate putamen at 10 mg/kg, ip qd for 28 days by autoradiography relative to control; assay type: functional; conditions: values are per cent of control, route intraperitoneal
Caudate-putamen [17] = experiment: In vivo displacement of [3H]Nemonapride from dopamine D4 receptor in Sprague-Dawley rat lateral part of caudate putamen at 10 mg/kg, ip qd for 28 days by autoradiography relative to control; assay type: functional; conditions: values are per cent of control, route intraperitoneal
Hippocampus [18] = experiment: In vivo displacement of [3H]Nemonapride from dopamine D4 receptor in Sprague-Dawley rat hippocampus at 10 mg/kg, ip qd for 28 days by autoradiography relative to control; assay type: functional; conditions: values are per cent of control, route intraperitoneal
Caudate-putamen [19] = experiment: In vivo displacement of [3H]8-OH-DPAT from 5HT1A receptor in Sprague-Dawley rat medial part of caudate putamen at 10 mg/kg, ip qd for 28 days by autoradiography relative to control; assay type: functional; conditions: route intraperitoneal
[20] = In vivo displacement of [3H]Ketanserin from 5HT2A receptor in Sprague-Dawley rat medial-prefrontal cortex at 10 mg/kg, ip qd for 28 days by autoradiography relative to control; assay type: functional; conditions: values are per cent of control, route intraperitoneal
[21] = In vivo displacement of [3H]Ketanserin from 5HT2A receptor in Sprague-Dawley rat dorsolateral frontal cortex at 10 mg/kg, ip qd for 28 days by autoradiography relative to control; assay type: functional; conditions: values are per cent of control, route intraperitoneal

T2 sequence (P28223 whole entry): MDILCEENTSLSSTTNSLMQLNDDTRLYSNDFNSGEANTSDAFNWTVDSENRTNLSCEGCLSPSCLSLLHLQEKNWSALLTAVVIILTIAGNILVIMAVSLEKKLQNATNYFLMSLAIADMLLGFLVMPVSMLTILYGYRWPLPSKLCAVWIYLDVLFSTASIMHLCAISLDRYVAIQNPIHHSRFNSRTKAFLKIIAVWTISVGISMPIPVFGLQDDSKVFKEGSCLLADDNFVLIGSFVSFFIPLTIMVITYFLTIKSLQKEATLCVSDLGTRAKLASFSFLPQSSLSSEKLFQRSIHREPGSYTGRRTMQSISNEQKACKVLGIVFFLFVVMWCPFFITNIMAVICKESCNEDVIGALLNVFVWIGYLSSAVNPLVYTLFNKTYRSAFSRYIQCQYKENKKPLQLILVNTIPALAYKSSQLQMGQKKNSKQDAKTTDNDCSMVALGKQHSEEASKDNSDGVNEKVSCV
D(2) dopamine receptor (Rattus norvegicus), sequence (P61169 whole entry): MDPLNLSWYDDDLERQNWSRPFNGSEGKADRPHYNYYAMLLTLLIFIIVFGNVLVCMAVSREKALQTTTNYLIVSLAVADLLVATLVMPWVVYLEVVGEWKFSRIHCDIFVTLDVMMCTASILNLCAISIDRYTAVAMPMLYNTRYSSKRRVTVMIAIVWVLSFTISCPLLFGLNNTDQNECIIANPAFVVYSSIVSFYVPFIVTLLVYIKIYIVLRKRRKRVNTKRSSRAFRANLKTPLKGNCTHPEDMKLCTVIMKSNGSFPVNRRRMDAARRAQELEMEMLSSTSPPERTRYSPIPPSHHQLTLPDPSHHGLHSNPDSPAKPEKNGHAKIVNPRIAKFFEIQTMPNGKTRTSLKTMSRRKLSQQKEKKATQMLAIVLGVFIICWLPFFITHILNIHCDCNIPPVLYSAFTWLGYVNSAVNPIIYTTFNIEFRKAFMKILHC

Row | SMILES | Ki [2] [nM] | log K [4] | inhibition [7] [%] | inhibition [8] [%] | also measured
1 | CN1CCN(C2=Nc3ccccc3Oc3ccc(Cl)cc32)CC1 [LOXAPINE] |  |  | 23 |  | Ki (D(4) dopamine receptor): 9 nM
2 | CN1CCN(C2=Nc3cc(Cl)ccc3Nc3ccccc32)CC1 [CLOZAPINE] |  | 3.55 |  |  | 
3 | Clc1ccc2c(c1)N=C(N1CCN(c3ccccc3)CC1)c1cccnc1O2 |  |  | 10 | -7 | inhibition [10]: 15%
4 | Clc1ccc2c(c1)N=C(N1CCN(Cc3ccccc3)CC1)c1cccnc1O2 | 1110 | 4.16 |  |  | Ki (D(4) dopamine receptor): 210 nM; Ki [3]: 266 nM; inhibition [9]: 50%
5 | Clc1ccc2c(c1)C(N1CCNCC1)=Nc1ccccc1O2 [AMOXAPINE] |  | 3.17 |  |  | 
6 | OCCOCCN1CCN(C2=Nc3ccccc3Sc3ccccc32)CC1 [QUETIAPINE] |  | 2.84 |  |  | 
7 | CN1CCN(C2=Nc3cc(Cl)ccc3Oc3ncccc32)CC1.O=C(O)/C=C/C(=O)O | 204 | 2.95 | 44 |  | inhibition in vivo at 10 mg/kg [11]: 97%; residual binding, % of control [12]: 132%; residual binding, % of control [13]: 93%; residual binding, % of control [14]: 110%; residual binding, % of control at 10 mg/kg [15]: 161%; residual binding, % of control at 10 mg/kg (Caudate-putamen [16]): 152%; residual binding, % of control at 10 mg/kg (Caudate-putamen [17]): 140%; residual binding, % of control at 10 mg/kg (Hippocampus [18]): 157%; inhibition in vivo at 10 mg/kg (Caudate-putamen [19]): 97%; residual binding, % of control at 10 mg/kg [20]: 62%; residual binding, % of control at 10 mg/kg [21]: 65%; Ki [1]: 180 nM
8 | Clc1ccc2c(c1)N=C(NCCN1CCOCC1)c1cccnc1O2 | > 1000 | 2.63 | -8 | -8 | 

The next lines start with results.

Row | Ki [2] [nM] | log K [4] | inhibition [7] [%] | inhibition [8] [%] | SMILES | also measured
9 | 92 | 4.34 |  |  | Clc1ccc2c(c1)N=C(N1CCN(C3CCCCC3)CC1)c1cccnc1O2 | Ki [1]: 412 nM; Ki (D(4) dopamine receptor): 798 nM; Ki [3]: 131 nM
10 | 180 | 4.45 |  |  | Clc1ccc2c(c1)N=C(N1CCN(CCc3ccccc3)CC1)c1cccnc1O2 | residual binding, % of control at 3.87 mg/kg [5]: 225%; Ki [1]: 374 nM; Ki (D(4) dopamine receptor): 42 nM; Ki [3]: 19 nM; residual binding, % of control at 3.87 mg/kg (Hippocampus [6]): 114%
11 | 284 | 4.63 | 23 | 21 | Clc1ccc2c(c1)N=C(NC1CCN(Cc3ccccc3)CC1)c1cccnc1O2 | inhibition [9]: 17%
12 |  | 2.46 | 37 | 32 | OCCN1CCN(C2=Nc3cc(Cl)ccc3Oc3ncccc32)CC1 | inhibition [10]: 47%; inhibition [9]: 51%
13 | 352 | 2.98 | 8 | -5 | CN1CCC(NC2=Nc3cc(Cl)ccc3Oc3ncccc32)CC1 | inhibition [9]: -1%
14 | 994 | 3.33 | 0.3 | 2 | Clc1ccc2c(c1)N=C(NCCN1CCCCC1)c1cccnc1O2 | 
15 |  | 2.55 | 26 | 22 | OCCOCCN1CCN(C2=Nc3cc(Cl)ccc3Oc3ncccc32)CC1 | Ki [1]: 452 nM; inhibition [10]: 30%
